Tests used:
Settings in all cases: stereoisomer not certain
OR51Q1 (Homo sapiens) = OR51Q1 (Homo sapiens) (UniProt Q8NH59)
Outline: (§1)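 Each entry records the cell line, G-protein, co-transfected protein and tags used. Methods varied with the source, often transient luciferase assays in mammalian cell lines. A receptor–molecule pair is called responsive (active) if the original authors judged its signal statistically different from baseline and non-responsive (inactive) otherwise.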

OR51S1 (Homo sapiens) = OR51S1 (Homo sapiens) (UniProt Q8NGJ8)
Sequence of OR51S1 (Homo sapiens) (Q8NGJ8 whole entry): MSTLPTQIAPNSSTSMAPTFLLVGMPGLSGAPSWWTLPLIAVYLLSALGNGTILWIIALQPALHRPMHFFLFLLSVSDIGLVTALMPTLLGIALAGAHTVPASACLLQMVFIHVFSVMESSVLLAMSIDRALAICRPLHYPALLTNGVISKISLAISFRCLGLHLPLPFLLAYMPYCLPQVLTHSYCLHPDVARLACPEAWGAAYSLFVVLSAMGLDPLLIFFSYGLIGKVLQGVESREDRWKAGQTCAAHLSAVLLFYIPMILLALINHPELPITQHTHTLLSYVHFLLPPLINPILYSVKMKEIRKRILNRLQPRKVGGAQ
Outline: as §1

OR51T1 (Homo sapiens) = OR51T1 (Homo sapiens) (UniProt Q8NGJ9)
Sequence of OR51T1 (Homo sapiens) (Q8NGJ9 whole entry): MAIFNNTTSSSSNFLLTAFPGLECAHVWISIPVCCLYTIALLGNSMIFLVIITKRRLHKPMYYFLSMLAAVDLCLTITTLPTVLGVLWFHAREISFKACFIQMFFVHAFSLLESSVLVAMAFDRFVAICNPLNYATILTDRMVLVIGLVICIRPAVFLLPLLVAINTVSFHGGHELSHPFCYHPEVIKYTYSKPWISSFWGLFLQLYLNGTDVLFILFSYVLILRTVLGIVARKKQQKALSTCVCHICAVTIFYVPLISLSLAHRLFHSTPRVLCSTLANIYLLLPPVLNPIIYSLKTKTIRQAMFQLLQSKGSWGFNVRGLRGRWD
Outline: as §1

OR51V1 (Homo sapiens) = OR51V1 (Homo sapiens) (UniProt Q9H2C8)
Sequence of OR51V1 (Homo sapiens) (Q9H2C8 whole entry): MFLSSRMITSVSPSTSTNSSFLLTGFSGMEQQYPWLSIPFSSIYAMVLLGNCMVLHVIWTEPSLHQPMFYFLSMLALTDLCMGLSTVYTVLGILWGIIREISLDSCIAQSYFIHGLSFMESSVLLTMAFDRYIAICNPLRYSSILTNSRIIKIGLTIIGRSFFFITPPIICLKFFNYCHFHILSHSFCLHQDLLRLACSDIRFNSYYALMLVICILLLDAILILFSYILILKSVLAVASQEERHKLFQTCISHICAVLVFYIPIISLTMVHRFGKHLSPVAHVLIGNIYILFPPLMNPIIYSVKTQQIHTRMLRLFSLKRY
Outline: as §1

OR52A1 (Homo sapiens) = OR52A1 (Homo sapiens) (UniProt Q9UKL2)
Sequence of OR52A1 (Homo sapiens) (Q9UKL2 whole entry): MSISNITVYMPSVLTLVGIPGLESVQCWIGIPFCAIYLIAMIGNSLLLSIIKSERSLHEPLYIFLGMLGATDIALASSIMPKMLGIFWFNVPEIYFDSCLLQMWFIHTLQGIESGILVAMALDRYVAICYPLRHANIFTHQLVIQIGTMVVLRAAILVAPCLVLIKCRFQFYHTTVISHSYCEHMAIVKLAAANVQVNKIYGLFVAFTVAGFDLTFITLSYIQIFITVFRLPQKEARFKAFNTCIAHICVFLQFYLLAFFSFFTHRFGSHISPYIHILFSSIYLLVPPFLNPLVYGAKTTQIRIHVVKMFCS
Outline: as §1

OR52A4P (Homo sapiens) = OR52A4P (Homo sapiens) (UniProt A6NMU1)
Sequence of OR52A4P (Homo sapiens) (A6NMU1 whole entry): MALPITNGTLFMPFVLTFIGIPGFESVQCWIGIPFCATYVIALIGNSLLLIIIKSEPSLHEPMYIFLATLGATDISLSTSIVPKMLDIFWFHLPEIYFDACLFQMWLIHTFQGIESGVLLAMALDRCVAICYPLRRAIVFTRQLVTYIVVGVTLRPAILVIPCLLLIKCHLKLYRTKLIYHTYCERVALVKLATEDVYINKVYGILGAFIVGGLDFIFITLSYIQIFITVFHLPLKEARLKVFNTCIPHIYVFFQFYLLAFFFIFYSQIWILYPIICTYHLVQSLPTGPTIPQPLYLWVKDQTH
Outline: as §1

OR52A5 (Homo sapiens) = OR52A5 (Homo sapiens) (UniProt Q9H2C5)
Sequence of OR52A5 (Homo sapiens) (Q9H2C5 whole entry): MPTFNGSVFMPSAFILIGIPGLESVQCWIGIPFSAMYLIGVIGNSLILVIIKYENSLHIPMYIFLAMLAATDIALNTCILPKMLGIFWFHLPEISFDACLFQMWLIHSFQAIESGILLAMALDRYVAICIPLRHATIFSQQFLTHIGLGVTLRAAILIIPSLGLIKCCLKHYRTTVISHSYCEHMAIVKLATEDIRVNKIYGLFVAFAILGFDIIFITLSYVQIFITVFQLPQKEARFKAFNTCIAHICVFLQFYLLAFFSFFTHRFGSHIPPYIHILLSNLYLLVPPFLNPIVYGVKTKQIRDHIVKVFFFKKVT
Outline: as §1

OR52B2 (Homo sapiens) = OR52B2 (Homo sapiens) (UniProt Q96RD2)
Sequence of OR52B2 (Homo sapiens) (Q96RD2 whole entry): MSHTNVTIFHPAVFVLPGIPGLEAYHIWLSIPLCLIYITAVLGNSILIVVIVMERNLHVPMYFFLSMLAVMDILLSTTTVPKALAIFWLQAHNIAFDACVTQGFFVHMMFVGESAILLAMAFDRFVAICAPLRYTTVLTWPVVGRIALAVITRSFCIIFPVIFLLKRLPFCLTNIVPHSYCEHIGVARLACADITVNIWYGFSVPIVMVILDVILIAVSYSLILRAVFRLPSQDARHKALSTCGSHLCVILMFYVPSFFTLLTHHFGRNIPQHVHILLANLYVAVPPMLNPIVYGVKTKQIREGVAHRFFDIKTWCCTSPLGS
Outline: as §1

OR52B4 (Homo sapiens) = OR52B4 (Homo sapiens) (UniProt Q8NGK2)
Sequence of OR52B4 (Homo sapiens) (Q8NGK2 whole entry): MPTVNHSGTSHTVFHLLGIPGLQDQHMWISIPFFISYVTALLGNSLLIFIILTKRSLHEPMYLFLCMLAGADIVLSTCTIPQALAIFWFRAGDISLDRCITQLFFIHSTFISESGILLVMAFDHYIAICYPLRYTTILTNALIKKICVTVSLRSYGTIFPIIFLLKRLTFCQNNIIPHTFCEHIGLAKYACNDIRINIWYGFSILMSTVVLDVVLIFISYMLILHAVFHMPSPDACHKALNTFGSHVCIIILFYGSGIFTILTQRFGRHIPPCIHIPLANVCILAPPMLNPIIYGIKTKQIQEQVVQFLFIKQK
Outline: as §1

OR52B6 (Homo sapiens) = OR52B6 (Homo sapiens) (UniProt Q8NGF0)
Sequence of OR52B6 (Homo sapiens) (Q8NGF0 whole entry): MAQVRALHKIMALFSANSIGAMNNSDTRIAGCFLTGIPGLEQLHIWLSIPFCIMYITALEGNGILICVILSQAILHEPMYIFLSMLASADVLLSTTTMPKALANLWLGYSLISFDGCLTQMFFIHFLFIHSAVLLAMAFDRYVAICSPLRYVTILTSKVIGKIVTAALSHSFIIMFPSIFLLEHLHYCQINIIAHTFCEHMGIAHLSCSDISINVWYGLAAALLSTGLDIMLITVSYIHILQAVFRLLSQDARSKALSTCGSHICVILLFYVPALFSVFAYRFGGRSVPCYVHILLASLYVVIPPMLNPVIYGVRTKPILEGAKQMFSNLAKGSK
Outline: as §1

Measured: odorant receptor agonist call

Sequence of OR51Q1 (Homo sapiens) (Q8NH59 whole entry): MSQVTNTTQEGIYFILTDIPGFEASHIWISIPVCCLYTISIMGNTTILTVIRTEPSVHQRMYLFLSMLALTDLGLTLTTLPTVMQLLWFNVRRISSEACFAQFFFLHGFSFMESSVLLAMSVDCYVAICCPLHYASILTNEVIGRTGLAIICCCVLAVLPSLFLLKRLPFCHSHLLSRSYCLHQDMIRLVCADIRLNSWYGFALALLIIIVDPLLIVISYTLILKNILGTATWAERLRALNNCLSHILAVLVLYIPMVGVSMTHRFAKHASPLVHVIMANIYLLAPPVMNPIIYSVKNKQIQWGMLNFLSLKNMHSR

Cc1c([N+](=O)[O-])c(C)c([N+](=O)[O-])c(C(C)(C)C)c1[N+](=O)[O-]
inactive: all assays above

C=CCOC(=O)Cc1ccccc1
not listed: OR51T1 (Homo sapiens) | OR52A4P (Homo sapiens)
inactive: all other assays above

Reference: the M2OR odorant receptor database
